These results are taken from ChEMBL document CHEMBL1140471, “Inhibitors of NF-kappaB derived from thalidomide” (Bioorg Med Chem Lett, 2007).

The structures appear in SMILES notation. A value given as a limit tells only on which side of the number the result lay.

This experiment in a line: Inhibition of IL-1-alpha-induced NF-kappaB activation in HeLa cells assessed as blocking of p50/p65 nuclear translocation. In kind it is cell-based. Conditions: Homo sapiens. In short, it runs like this:
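HeLa cells stimulated with IL-1α (5 ng/ml) with or without compound for 30 min, then fixed and immunostained for p65 with Hoechst nuclear counterstain. Plates were scanned by fluorescence imaging microscopy. IC50 = concentration reducing nuclear minus cytoplasmic p65 fluorescence by 50%.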
Take `Nc1cccc2c1C(=O)N(C1CCC(=O)NC1=O)C2=O` (centres undefined) [POMALIDOMIDE]: the 50% inhibitory concentration (IC50) came to 1.27 µM.
The same measure for `CC(C)c1cccc(C(C)C)c1N1C(=O)c2cccc(O)c2C1=O`: 4.95 µM; for `CCc1cccc(CC)c1N1C(=O)c2ccc(O)cc2C1=O`: above 50 µM; for `CC(C)c1cccc(C(C)C)c1N1C(=O)c2ccc(N)cc2C1=O`: 29.5 µM.
The same measure for `CCCc1ccccc1N1C(=O)c2ccc(O)cc2C1=O`: above 50 µM; for `O=C1c2ccc(O)cc2C(=O)N1c1c(Cl)cccc1Cl`: above 50 µM; for `CC(C)c1cccc(C(C)C)c1N1C(=O)c2cccc([N+](=O)[O-])c2C1=O`: above 50 µM.
Regarding `CC(C)c1ccccc1N1C(=O)c2ccc(O)cc2C1=O`, the IC50 was above 50 µM.
As for `CC(C)c1cccc(C(C)C)c1N1C(=O)c2ccc(C(=O)O)cc2C1=O`, the figure is above 50 µM.
As to `CC(C)c1cccc(C(C)C)c1N1C(=O)c2ccccc2C1=O`, the IC50 was above 50 µM.
On to `CC(C)c1cccc(C(C)C)c1N1C(=O)c2ccc([N+](=O)[O-])cc2C1=O`, for which the IC50 is above 50 µM.
With `O=C1c2ccc(O)cc2C(=O)N1c1c(Br)cccc1Br`, the IC50 was found to be 0.43 µM.
The same measure for `CC(C)c1cccc(C(C)C)c1N1C(=O)c2cccc(N)c2C1=O`: above 50 µM; for `COC(=O)c1ccc2c(c1)C(=O)N(c1c(C(C)C)cccc1C(C)C)C2=O`: above 50 µM.
The same measure for `CC(C)(C)c1ccccc1N1C(=O)c2ccc(O)cc2C1=O`: above 50 µM; for `CC(C)c1cccc(C(C)C)c1N1C(=O)c2ccc(OS(N)(=O)=O)cc2C1=O`: above 50 µM.
Consider `CC(C)(C)c1ccc(S(=O)(=O)/C=C/C#N)cc1` [BAY-11-7085], for which the IC50 came out at 0.1 µM.
In the case of `O=C1c2ccc(O)cc2C(=O)N1c1c(F)cccc1F`, the concentration for half-maximal inhibition (IC50) is above 50 µM.
`CC(C)c1cccc(C(C)C)c1N1C(=O)c2ccc(Cl)cc2C1=O`: the IC50 is above 50 µM.
As for `Cc1ccc2c(c1)C(=O)N(c1c(C(C)C)cccc1C(C)C)C2=O`, the half-inhibitory concentration (IC50) was above 50 µM.
As for `CC(C)c1cccc(C(C)C)c1N1C(=O)c2ccc(O)cc2C1=O`, the figure is 0.53 µM; as for `O=C1CCC(N2C(=O)c3ccccc3C2=O)C(=O)N1` (centres undefined) [THALIDOMIDE], 2.04 µM; as for `Cc1cccc(C)c1N1C(=O)c2ccc(O)cc2C1=O`, above 50 µM.
As for `CC(=O)Nc1ccc2c(c1)C(=O)N(c1c(C(C)C)cccc1C(C)C)C2=O`, the figure is above 50 µM.
